Source: ChEMBL document CHEMBL1132403, “Prospective identification of biologically active structures by topomer shape similarity searching” (J Med Chem, 1999)

Biological target: T1, Type-1 angiotensin II receptor B (Rattus norvegicus) (UniProt P29089)
T1 sequence (whole entry): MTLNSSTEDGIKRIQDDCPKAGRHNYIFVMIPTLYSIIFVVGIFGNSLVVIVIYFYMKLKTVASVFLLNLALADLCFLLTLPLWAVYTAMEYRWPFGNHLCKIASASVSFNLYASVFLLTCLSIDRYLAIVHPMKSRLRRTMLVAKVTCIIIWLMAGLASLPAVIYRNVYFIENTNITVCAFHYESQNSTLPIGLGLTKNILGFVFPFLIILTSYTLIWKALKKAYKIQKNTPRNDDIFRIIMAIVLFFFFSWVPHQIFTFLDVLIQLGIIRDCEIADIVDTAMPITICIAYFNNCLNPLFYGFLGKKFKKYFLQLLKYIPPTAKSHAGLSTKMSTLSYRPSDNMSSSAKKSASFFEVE
Assay: Percent displacement of [125I]Sar, Ile-Angiotensin II (A II) binding to rat Angiotensin II receptor, type 1
Set-up: concentration or dose not given beside the values
Procedure, shortened: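 Whole-cell competition binding on rat aortic smooth muscle cells expressing rat AT1, seeded 24 h before assay. Radioligand [125I]Sar,Ile-angiotensin II at 0.2 nM in DMEM pH 7.4 with 5 mM MgCl2, 1 mM EDTA and 0.1% BSA. Incubation 2 h at 25 °C with mild shaking. Nonspecific binding defined by 10 μM angiotensin II (final). Cells washed twice with PBS, lysed in 1% Triton X/0.1% BSA, and counted on a γ counter. Assay variability at least ±20%.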

Row | Displacement | SMILES
1 | 21% | O=C1COc2cccnc2N1Cc1cccc(-c2cccc(Cc3nnn[nH]3)c2)c1
2 | 31% | O=C(O)c1cccc(-c2ccc(CN3C(=O)C(=O)c4c(Cl)ccc(Cl)c43)cc2)c1
3 | 47% | CN(C)c1cnnc2ncn(Cc3cccc(-c4ccccc4C(=O)O)c3)c12

More lines, now with the values behind:

Row | SMILES | Displacement
4 | CCCc1nccn1Cc1ccc(-c2ccccc2C(=O)O)cc1 | 37%
5 | Clc1nc2ccccc2n1Cc1ccc(-c2ccccc2Cc2nnn[nH]2)cc1 | 31%
6 | O=C(O)c1cccc(-c2ccc(Cn3c(C(F)(F)F)nc4ccccc43)cc2)c1 | 33%
7 | c1ccc(-c2ccc(Cn3c(-c4cscn4)nc4ccccc43)cc2)c(Cc2nnn[nH]2)c1 | 35%
8 | CC(C)c1nc2ccccc2n1Cc1ccc(-c2ccccc2-c2nn[nH]n2)cc1 | 69%
9 | CCOC(=O)c1cc2ccccc2n1Cc1cccc(-c2ccccc2CC(=O)O)c1 | 30%
10 | CSc1nc2ccccc2n1Cc1ccc(-c2ccccc2Cc2nnn[nH]2)cc1 | 38%
